GRIN3A LBD mod: binders of NR3A ligand-binding domain, primary screen, biophysical, differential scanning fluorimetry, uHTS. Tm shift relative to glycine control, % at 25 µM. NR3A LBD differential scanning fluorimetry, Tm shift; 0% = protein alone, 100% = glycine-bound protein. Glutamate receptor ionotropic, NMDA 3A (GRIN3A) ligand-binding domain. AID 1259313, 2017. actives 2.5% (n = 340,000);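 active = melting temperature shift of at least 10% of the positive control shift, at one fixed dose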
PREPL inh: PREPL enzyme inhibitors, primary screen, biochemical, fluorescence polarization; Prolyl endopeptidase-like (Homo sapiens), Q4J6C6; recombinant PREPL, fluorescence polarization activity-based probe; inhibition, % at 5.96 µM; actives 0.68% (n = 320,000)
Target sequence (Q4J6C6 whole entry, looked up): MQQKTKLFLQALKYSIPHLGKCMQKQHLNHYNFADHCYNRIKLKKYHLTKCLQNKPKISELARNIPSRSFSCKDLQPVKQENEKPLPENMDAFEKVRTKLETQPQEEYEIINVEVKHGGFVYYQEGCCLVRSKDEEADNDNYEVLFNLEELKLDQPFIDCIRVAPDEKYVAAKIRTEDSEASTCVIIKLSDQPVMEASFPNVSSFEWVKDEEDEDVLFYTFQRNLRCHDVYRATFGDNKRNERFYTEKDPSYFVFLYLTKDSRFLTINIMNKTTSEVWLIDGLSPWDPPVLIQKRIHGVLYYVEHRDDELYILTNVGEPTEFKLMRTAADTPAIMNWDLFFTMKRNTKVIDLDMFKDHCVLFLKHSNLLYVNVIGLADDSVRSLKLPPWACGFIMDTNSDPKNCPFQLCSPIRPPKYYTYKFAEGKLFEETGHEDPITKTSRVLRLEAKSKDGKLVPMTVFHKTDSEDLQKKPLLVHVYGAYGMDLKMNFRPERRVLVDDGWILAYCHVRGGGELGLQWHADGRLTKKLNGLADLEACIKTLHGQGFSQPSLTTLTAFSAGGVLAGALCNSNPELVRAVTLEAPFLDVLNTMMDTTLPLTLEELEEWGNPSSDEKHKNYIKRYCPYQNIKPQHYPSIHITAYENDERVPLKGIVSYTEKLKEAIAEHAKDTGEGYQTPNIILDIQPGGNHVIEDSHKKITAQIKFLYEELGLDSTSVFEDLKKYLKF
Beta apoptosis: inhibitors of cytokine-induced beta cell apoptosis, primary screen, luminescence. INS-1E cytokine-induced death, ATP luminescence, 48 h; percent of positive-control rescue, neutral wells zero. protection from apoptosis, % (test concentration not listed). actives 0.8% (n = 300,000). AID 435005, 2010;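 active = Every replicate reaches about 75%, or at least half do and their mean reaches it too, limit read from the data; inconclusive = At least half of replicates reach the limit but their mean does not; inactive = Under half of replicates reach the limit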;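 also: higher means more ATP so stronger rescue from cytokine killing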
CHOP inhibitor: inhibitors of CHOP promoter induction, primary screen, cell-based, unfolded protein response, luciferase reporter. CHO-K1 CHOP-promoter luciferase, tunicamycin-induced, 15-18 h. inhibition, % at 10 µM. actives 3.8% (n = 220,000). AID 2732, 2010;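 active = compounds that reduced the stress-induced luciferase reporter signal by more than about 70% of percent inhibition, limit read from the data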
CSC inhib: cancer stem cell viability inhibitors, primary screen, luminescence | actives 1.1% (n = 300,000) | inhibition, % at 7.5 µM | AID 2717, 2010 | cancer stem cell-like cells viability; in the data active = inhibition above about 75%; inconclusive = no clear call, values can overlap the other calls; tested in HMLE shEcad cells
T cruzi repl: inhibitors of intracellular T. cruzi growth, primary screen, luminescence, NIH3T3 host cells. T. cruzi beta-gal in NIH3T3, 90 h. inhibition, % (concentration not given with the values). actives 1.4% (n = 300,000). AID 1885, 2009;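 active = mean inhibition across valid replicates above about 55%, limit read from the data; inconclusive = mean below that limit but half or more replicates reach it; inactive = mean below it, under half of replicates reach it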;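 also: signal also drops with host cell toxicity which is not excluded here; higher percent means less beta-gal luminescence so fewer parasites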
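compound dosing = single 50 nL compound addition per well in DMSO | material = NIH/3T3 host cells with β-galactosidase reporter T. cruzi | input = 5,000 host fibroblasts per well | timing = ≥90 h infection period, 3 h prior cell attachment | read-out basis = percent inhibition of parasite-derived β-gal signal | detection = GalScreen β-gal luminescence, detergent lysis, 60 min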
PREPL inh cf: human PREPL enzyme inhibitors, confirmation, biochemical, fluorescence polarization; recombinant PREPL, fluorescence polarization activity probe; shares compounds with PREPL inh; actives 67% (n = 2,000); inhibition, % at 5.96 µM
Each line names hits and unclear results; the compound was inactive in the other large screens (follow-up assays come after a bar, where shown). Sampled rows, rich in hits. Any-hit rate of the full collection: about 6.7%. Rule as the data show it, unless noted: active = inhibition above about 43%; inactive = the rest.

Nc1nn(-c2ccccc2)c(N)c1N=Nc1ccc2c(c1)OCO2	PREPL inh 60 | PREPL inh cf 60
O=Cc1cn(-c2ccccc2)nc1-c1ccccc1	none (no result: Beta apoptosis, CHOP inhibitor)
Cc1ccc(-c2[nH]c3cc(C(=O)NCCCn4ccnc4)ccc3c(=O)c2O)cc1	PREPL inh 55 | PREPL inh cf inactive
Nc1[nH]n(-c2ccccc2)c(=O)c1N=Nc1ccc2c(c1)OCO2	GRIN3A LBD mod 11, PREPL inh 45, CSC inhib 113 | PREPL inh cf 47
COc1ccccc1NC(=O)CSc1nccc(-c2ccco2)n1	none (no result: CHOP inhibitor, CSC inhib, T cruzi repl)
COc1ccc2c(C=Nc3c(C)n(C)n(-c4ccccc4)c3=O)c(O)n(Cc3ccco3)c(=O)c2c1	PREPL inh 55.6 (no result: CSC inhib) | PREPL inh cf inactive
COc1ccc(O)c(-c2cc(C(F)(F)C(F)F)nc(-c3ccccc3)n2)c1	none
O=C([O-])c1ccccc1-[n+]1c(-c2ccccc2)cc(-c2ccccc2)cc1-c1ccccc1	PREPL inh 55.5 (no result: CHOP inhibitor) | PREPL inh cf 46.2
O=C1/C(=N\S(=O)(=O)c2cccs2)C([n+]2ccc(CCCc3ccccc3)cc2)=C([O-])c2ccccc21	PREPL inh 69, Beta apoptosis 104, CHOP inhibitor 95, CSC inhib 93 | PREPL inh cf 70
COc1ccc(C(=O)c2coc3ccc(O)c(CN4CCOCC4)c23)cc1	PREPL inh 53 | PREPL inh cf 57
COc1cc(-c2nnc(-c3ccncc3)o2)ccc1OCc1ccccc1	PREPL inh 44 | PREPL inh cf inactive
CCCN(CCC)C(=O)CSc1nc2n[nH]c(C)c2c(=N)n1-c1ccc(OC)cc1	none
CC(C)(C)OC(=O)n1cccc1/C=C1\c2ccccc2C(=O)N1c1ccccc1	none (no result: PREPL inh, Beta apoptosis, CHOP inhibitor, CSC inhib, T cruzi repl)
COc1ccc(-n2nc3c(N4CCC(C(=O)NCC(C)c5ccccc5)CC4)nnc(C)c3c2C)cc1 (centres undefined)	PREPL inh 50 (no result: CHOP inhibitor) | PREPL inh cf inactive
COc1nc(NCCN2CCOCC2)nc(Nc2ccc([N+](=O)[O-])cc2)n1	PREPL inh 47 | PREPL inh cf inactive
c1coc(CNc2nc3ccccc3s2)c1	none (no result: CHOP inhibitor)
Fc1ccccc1Cc1noc(CN(Cc2ccccn2)CC2CCCO2)n1 (centres undefined)	PREPL inh 51 | PREPL inh cf inactive
CC(=O)Nc1ccc(NC(=O)COC(=O)c2ccccc2SCC(=O)N2CCCC2)cc1	none (no result: CHOP inhibitor)
CC1=Nc2cccc3cccc(c23)N1	PREPL inh 45 | PREPL inh cf inactive
O=C1Nc2ccccc2S/C1=C/Nc1cccc(Cl)c1	PREPL inh 45 | PREPL inh cf inactive
COc1ccc(C2CC(C)(c3ccc(OC)cc3)Nc3ccccc3N2)cc1 (centres undefined)	PREPL inh 45.0 | PREPL inh cf inactive
Cc1ccc(CN2CCSc3ccc(C(=O)NCC4CCCO4)cc32)cc1 (centres undefined)	PREPL inh 43 (no result: CHOP inhibitor) | PREPL inh cf inactive
CCCn1c(SCc2ccccc2)nc2c1c(=O)[nH]c(=O)n2C	none (no result: Beta apoptosis)
COc1ccc(/C=N/NC(=O)c2cccc(O)c2)cc1Cn1nc(C)c([N+](=O)[O-])c1C	none
COc1cccc(OCCn2cc(/C=N/NC(=O)c3ccncc3)c3ccccc32)c1	PREPL inh 50.2 | PREPL inh cf inactive
Cc1cc(NC(=O)C(C)SCC(=O)NCc2ccc(F)cc2)no1 (centres undefined)	none (no result: Beta apoptosis, CHOP inhibitor, CSC inhib, T cruzi repl)
Cc1[nH]nc(N=Cc2c(O)n(C)c(=O)n(C)c2=O)c1-c1ccccc1	none (no result: CHOP inhibitor)
Cc1ccc2sc(N(CCCN(C)C)C(=O)c3ccc(S(=O)(=O)N(C)C4CCCCC4)cc3)nc2c1C	PREPL inh 52, CSC inhib 89, T cruzi repl 59 (no result: Beta apoptosis, CHOP inhibitor) | PREPL inh cf 47
Cc1c(C(=O)N2CCN(c3ccccn3)CC2)sc2ncnc(N3CCN(c4ccccc4)CC3)c12	PREPL inh 44 (no result: CHOP inhibitor) | PREPL inh cf inactive
CCSc1ncc(/C=N/Nc2ccc(Cl)cc2)n1C	PREPL inh 43, CSC inhib 93 | PREPL inh cf inactive
COC(=O)CCC(C)C1CCC2C3CCC4CC(O)CCC4(C)C3CC(O)C12C (centres undefined)	none (no result: PREPL inh, Beta apoptosis, CHOP inhibitor, CSC inhib, T cruzi repl)
CCc1ccc(OCC(=O)N/N=C2\CC(=O)c3ccccc32)cc1	PREPL inh 54 (no result: GRIN3A LBD mod) | PREPL inh cf inactive
Cc1ccc(C(=O)C2CC2)cc1C	none (no result: PREPL inh, Beta apoptosis, CHOP inhibitor, CSC inhib, T cruzi repl)
C#CCOCCOCCOCCNc1nc(N2CCN(C(=O)[C@H]([C@@H](C)CC)n3cc([C@@H](N)CO)nn3)CC2)nc(N2CCN(C(=O)[C@H](Cc3cc4ccccc4[nH]3)n3cc([C@@H](N)C(C)CC)nn3)CC2)n1 (some centres undefined)	PREPL inh 48 (no result: GRIN3A LBD mod) | PREPL inh cf 49
Cc1ccc(NC(=O)c2cc(-c3ccc4c(c3)OCO4)on2)cc1C	none (no result: CHOP inhibitor)
Cc1nn(-c2ccccc2)c(C)c1/C=C1\C(=O)N(C)C(=S)N1C	none
CC(=O)Nc1ccc(S(=O)(=O)N(C)c2ccc(OCCOc3ccccc3F)cc2)cc1	none (no result: CHOP inhibitor, T cruzi repl)
CS(=O)(=O)NNC(=O)CN1C(=O)C2C3C=CC(C3)C2C1=O (centres undefined)	none
Cc1ccc(C(=O)Nc2ncc(C)s2)o1	none
CC(C)c1ccc(NC(=O)c2ccccc2NC(=O)C2CCCCC2C(=O)O)cc1 (centres undefined)	none (no result: PREPL inh, Beta apoptosis, CHOP inhibitor, CSC inhib)
CCOC(=O)C1=CN(CC)S(=O)(=O)NC1c1ccc(C(F)(F)F)cc1 (centres undefined)	none (no result: PREPL inh, Beta apoptosis, CHOP inhibitor, CSC inhib, T cruzi repl)
O=[N+]([O-])c1cccc(/C=C/c2nc[nH]c2[N+](=O)[O-])c1	GRIN3A LBD mod 15.9, PREPL inh 45.1 | PREPL inh cf inactive
O=C(NC1CCSc2ccccc21)c1cccc([N+](=O)[O-])c1 (centres undefined)	none (no result: CHOP inhibitor)
Cc1ccc2c(c1)c1c3n2CCCNC3CCC1 (centres undefined)	PREPL inh 45 | PREPL inh cf 44
COc1cccc2[nH]c3c(N4CCN(Cc5ccc6c(c5)OCO6)CC4)ncnc3c12	PREPL inh 73 (no result: GRIN3A LBD mod) | PREPL inh cf 60
CSc1cccc(N2C(=O)C3CCCN3C2=S)c1 (centres undefined)	none (no result: CHOP inhibitor)
Cc1ccc(C(=O)c2coc3ccc(O)c(CN4CCN(C)CC4)c23)cc1	PREPL inh 44 (no result: Beta apoptosis) | PREPL inh cf inactive

High-throughput results from PubChem.
